ChEMBL document CHEMBL6071158, “Design, synthesis, and in vitro biological evaluation of meta-sulfonamidobenzamide-based antibacterial LpxH inhibitors” (Eur J Med Chem, 2024)
Converted amounts (≈) assume the structure as drawn.

Columns and labels:
[1] = Hemolysis activity in human RBC cells assessed as effect on hemolysis relative to control; assay type: toxicity, cell-based, Erythrocyte; details: human red blood cells, read-out: Activity
Klebsiella pneumoniae [2] = assay: Antibacterial activity against wild type Klebsiella pneumoniae ATCC 13883 assessed as of bacterial growth incubated for 16 to 20 hrs by Mueller-Hinton broth based two-fold serial dilution method
Escherichia coli [3] = assay: Inhibition of Escherichia coli LpXH enzyme at 100 nM by colorimetric coupled enzymatic analysis relative to control
In short: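 AaLpxE-coupled assay: E. coli LpxH 0.1 nM and UDP-DAGn 20 µM (final) in 20 mM Tris-HCl pH 8.0, BSA, 0.02 % Triton X-100, 1 mM MnCl₂, 1 mM DTT, 10 % DMSO; inhibitor pre-incubated with enzyme 10 min, reaction 30 min at 37 °C, EDTA quench, then LpxE 30 min; released phosphate by malachite green at 620 nm vs phosphate standard; triplicate.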

hERG (KCNH2) [4] = molecular target: T1, hERG (KCNH2) (Homo sapiens, UniProt Q12809); assay: Inhibition of hERG expressed in CHO cells at 30 uM by automated patch clamp analysis relative to control; assay type: toxicity, cell-based; details: CHO cells that express hERG
T1 sequence (Q12809 whole entry): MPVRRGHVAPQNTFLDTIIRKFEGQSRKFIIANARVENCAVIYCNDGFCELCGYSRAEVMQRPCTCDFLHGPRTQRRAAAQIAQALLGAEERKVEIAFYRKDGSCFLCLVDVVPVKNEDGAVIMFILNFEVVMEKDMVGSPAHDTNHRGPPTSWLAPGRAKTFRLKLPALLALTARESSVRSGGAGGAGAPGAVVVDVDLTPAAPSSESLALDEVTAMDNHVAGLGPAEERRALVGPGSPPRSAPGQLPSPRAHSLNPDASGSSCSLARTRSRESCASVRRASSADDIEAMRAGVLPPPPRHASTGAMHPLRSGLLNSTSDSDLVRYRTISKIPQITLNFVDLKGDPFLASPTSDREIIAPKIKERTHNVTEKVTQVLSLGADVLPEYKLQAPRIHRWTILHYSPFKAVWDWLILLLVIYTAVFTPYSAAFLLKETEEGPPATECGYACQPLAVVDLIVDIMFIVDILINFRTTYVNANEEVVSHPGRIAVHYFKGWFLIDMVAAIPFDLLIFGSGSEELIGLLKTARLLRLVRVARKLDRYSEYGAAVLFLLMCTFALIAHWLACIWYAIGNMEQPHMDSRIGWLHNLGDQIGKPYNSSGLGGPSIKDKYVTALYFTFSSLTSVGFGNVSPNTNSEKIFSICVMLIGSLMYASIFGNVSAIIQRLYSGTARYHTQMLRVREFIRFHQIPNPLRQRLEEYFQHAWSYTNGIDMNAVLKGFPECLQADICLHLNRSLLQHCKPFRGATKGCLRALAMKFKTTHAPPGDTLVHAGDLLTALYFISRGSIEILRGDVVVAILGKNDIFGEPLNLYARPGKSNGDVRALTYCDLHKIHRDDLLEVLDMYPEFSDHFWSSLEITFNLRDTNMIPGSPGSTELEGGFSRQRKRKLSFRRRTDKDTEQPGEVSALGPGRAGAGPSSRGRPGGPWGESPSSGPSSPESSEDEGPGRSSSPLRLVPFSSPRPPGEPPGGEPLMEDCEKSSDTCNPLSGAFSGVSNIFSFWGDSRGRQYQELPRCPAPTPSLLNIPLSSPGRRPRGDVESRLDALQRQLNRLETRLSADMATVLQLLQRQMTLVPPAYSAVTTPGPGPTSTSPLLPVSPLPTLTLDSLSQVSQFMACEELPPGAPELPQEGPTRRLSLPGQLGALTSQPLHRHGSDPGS
In short: (§1)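 Stably expressing CHO-KV11.1 cells, automated whole-cell population patch clamp (10 cells) at 22 °C; vehicle baseline (0.43 % DMSO) then two cumulatively rising concentrations, 30 s exposure. Holding −80 mV, steps in 10 mV increments to 50 mV for 5 s, tail current at −50 mV (peak in first 90 ms, leak-subtracted); protocol every 150 s; triplicate, mean ± SEM.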

Escherichia coli [5] = assay: Antibacterial activity against efflux pump-deficient delta tolC Escherichia coli ATCC 25922 assessed as bacterial growth inhibition incubated for 16 to 20 hrs by Mueller-Hinton broth based two-fold serial dilution method; assay type: functional; details: time 16-20 hrs
hERG (KCNH2) [6] = molecular target: T1, hERG (KCNH2); assay: Inhibition of hERG expressed in CHO cells at 10 uM by automated patch clamp analysis relative to control; assay type: toxicity, cell-based; details: CHO cells that express hERG; in short: as §1
Escherichia coli [7] = assay: Antibacterial activity against wild type Escherichia coli ATCC 25922 incubated for 16 to 20 hrs by Mueller-Hinton broth based two-fold serial dilution method; assay type: functional; details: time 16-20 hrs
[8] = Cytotoxicity against human HepG2 cells assessed as inhibition of cells incubated for 72 hrs by fluorometric microculture analysis; assay type: toxicity, cell-based
In short: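 HepG2 (mycoplasma-free, ≤20 passages, DMEM + 10 % FBS + pen/strep) seeded 4000/well, cultured overnight, then exposed 72 h at 37 °C, 5 % CO₂ to nine two-fold dilutions in duplicate, top 100 µM. Viability by fluorescein diacetate hydrolysis (0.5 µg/ml FDA, 50 min, ex 475/em 520 nm); survival index vs control; IC50 by non-linear regression of log concentration-effect curves. Bortezomib 2 µM positive control.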

Escherichia coli [9] = assay: Antibacterial activity against efflux-defective Escherichia coli delta tolC ATCC 25922; assay type: functional
Klebsiella pneumoniae [10] = assay: Antibacterial activity against Klebsiella pneumonia ATCC 13883 assessed as viable colonies measured after 18 to 20 hrs by Mueller-Hinton II broth assay; assay type: functional; details: time 18-20 hrs
Escherichia coli [11] = assay: Antibacterial activity against Escherichia coli ATCC 25922 assessed as viable colonies measured after 18 to 20 hrs by Mueller-Hinton II broth assay; assay type: functional; details: time 18-20 hrs

| SMILES | hemolysis [1] [%] | MIC (Klebsiella pneumoniae [2]) [µg/mL] | inhibition (Escherichia coli [3]) [%] | inhibition at 30 µM (hERG (KCNH2) [4]) [%] | MIC (Escherichia coli [5]) [µg/mL] | inhibition at 10 µM (hERG (KCNH2) [6]) [%] | MIC (Escherichia coli [7]) [µg/mL] | IC50 at 72 h [8] [µM] | MIC (Escherichia coli [9]) [µg/mL] | MIC (Klebsiella pneumoniae [10]) [µg/mL] | MIC (Escherichia coli [11]) [µg/mL] |
| --- | --- | --- | --- | --- | --- | --- | --- | --- | --- | --- | --- |
| Cc1cc(C#N)nc(N2CCN(S(=O)(=O)c3ccc(NC(=O)c4cc(CNCCCN)cc(NS(C)(=O)=O)c4)cc3)CC2)n1 | 0.08 | 4 (≈ 6.23 µM) | 63 | 9 | 0.5 (≈ 0.779 µM) | 3 | 8 (≈ 12.5 µM) | > 100 | – | – | – |
| Cc1cc(C#N)nc(N2CCN(S(=O)(=O)c3ccc(NC(=O)c4cc(C=C5CNC5)cc(NS(C)(=O)=O)c4)cc3)CC2)n1 | 0.17 | 16 (≈ 25.7 µM) | 86 | 24 | 0.5 (≈ 0.803 µM) | 4 | 64 (≈ 103 µM) | > 100 | – | – | – |
| Cc1cc(C#N)nc(N2CCN(S(=O)(=O)c3ccc(NC(=O)c4cc(CN5CC(CN)C5)ccc4N(C)S(C)(=O)=O)cc3)CC2)n1 | 0.13 | 0.5 (≈ 0.749 µM) | 71 | 16 | ≤ 0.125 | 5 | 2 (≈ 2.99 µM) | 54 | – | – | – |
| CS(=O)(=O)Nc1ccccc1C(=O)Nc1ccc(S(=O)(=O)N2CCN(c3cc(Cl)cc(Cl)c3)CC2)cc1 | – | – | – | – | – | – | 64 (≈ 110 µM) | – | – | – | – |
| NC(=O)[C@H]1CC[C@H](C(F)(F)c2cc(Cl)nc(N3CCN(S(=O)(=O)c4ccc(N5C[C@@H](N)CC5=O)cc4)CC3)c2)CC1 | – | – | – | – | – | – | 0.3 (≈ 0.491 µM) | – | – | – | – |
| CN(c1ccccc1C(=O)Nc1ccc(S(=O)(=O)N2CCN(c3cc(Cl)cc(Cl)c3)CC2)cc1)S(C)(=O)=O | – | – | – | – | – | – | 1 (≈ 1.67 µM) | – | – | – | – |
| CC(=O)N1CCc2cc(S(=O)(=O)N3CCN(c4cccc(C(F)(F)F)c4)CC3)ccc21 | – | – | – | – | – | – | – | – | 0.25 (≈ 0.551 µM) | – | – |
| CS(=O)(=O)Nc1cccc(C(=O)Nc2ccc(S(=O)(=O)N3CCN(c4cc(Cl)cc(Cl)c4)CC3)cc2)c1 | – | – | – | – | 0.125 (≈ 0.214 µM) | – | 4 (≈ 6.85 µM) | – | – | – | – |
| Cc1cc(C#N)nc(N2CCN(S(=O)(=O)c3ccc(NC(=O)c4cccc(NS(C)(=O)=O)c4)cc3)CC2)n1 | 0.05 | 2 (≈ 3.6 µM) | 75 | 12 | 0.125 (≈ 0.225 µM) | 3 | 4 (≈ 7.2 µM) | – | – | – | – |
| CN(c1cccc(C(=O)Nc2ccc(S(=O)(=O)N3CCN(c4cc(Cl)cc(Cl)c4)CC3)cc2)c1)S(C)(=O)=O | – | – | – | – | 0.125 (≈ 0.209 µM) | – | 64 (≈ 107 µM) | – | – | – | – |
| Cc1cc(C#N)nc(N2CCN(S(=O)(=O)c3ccc(NC(=O)c4ccccc4N(C)S(C)(=O)=O)cc3)CC2)n1 | 0.05 | 2 (≈ 3.51 µM) | 100 | 24 | ≤ 0.125 | 14 | 2 (≈ 3.51 µM) | 29 | – | – | – |
| Cc1cc(C#N)nc(N2CCN(S(=O)(=O)c3ccc(NC(=O)c4cc(CNC[C@H]5C[C@@H]5N)ccc4N(C)S(C)(=O)=O)cc3)CC2)n1 | 0.35 | 0.5 (≈ 0.749 µM) | 100 | 28 | ≤ 0.125 | 9 | 2 (≈ 2.99 µM) | 47 | – | 0.5 (≈ 0.749 µM) | 2 (≈ 2.99 µM) |
| Cc1cc(C#N)nc(N2CCN(S(=O)(=O)c3ccc(NC(=O)c4cc(CNCCCN)ccc4N(C)S(C)(=O)=O)cc3)CC2)n1 | 0.06 | 1 (≈ 1.52 µM) | 69 | 11 | ≤ 0.125 | 4 | 2 (≈ 3.05 µM) | 55 | – | – | – |
| Cc1cc(C#N)nc(N2CCN(S(=O)(=O)c3ccc(NC(=O)c4cc(CN5CC(CN)C5)cc(NS(C)(=O)=O)c4)cc3)CC2)n1 | 0.06 | 4 (≈ 6.12 µM) | 89 | 7 | 0.25 (≈ 0.382 µM) | 4 | 16 (≈ 24.5 µM) | – | – | – | – |
| Cc1cc(C#N)nc(N2CCN(S(=O)(=O)c3ccc(NC(=O)c4cc(NS(C)(=O)=O)nc(N5CC(CN)C5)c4)cc3)CC2)n1 | 0.12 | 4 (≈ 6.24 µM) | 80 | 0 | 0.5 (≈ 0.78 µM) | 1 | 8 (≈ 12.5 µM) | > 100 | – | – | – |
| Cc1cc(C#N)nc(N2CCN(S(=O)(=O)c3ccc(NC(=O)c4cc(Cl)nc(NS(C)(=O)=O)c4)cc3)CC2)n1 | 0.02 | 4 (≈ 6.77 µM) | 54 | 0 | ≤ 0.125 | 2 | 8 (≈ 13.5 µM) | > 50 | – | – | – |
| Cc1cc(C#N)nc(N2CCN(S(=O)(=O)c3ccc(NC(=O)c4cc(NS(C)(=O)=O)cc(N5CC(CN)C5)c4)cc3)CC2)n1 | 0.12 | 32 (≈ 50 µM) | 92 | 9 | 0.25 (≈ 0.391 µM) | 5 | 64 (≈ 100 µM) | > 100 | – | – | – |
